Rows were chosen to be rich in hits. Some 9.4% of all compounds tested hit in one or more screens of this group.
CSC inhib = blocks cancer stem cells. cancer stem cell-like cells viability, luminescence. inhibition, % at 7.5 µM. 1.1% of 300,000 active; in the data active means inhibition above about 75%; tested in HMLE shEcad cells
Lmaj promast = reduces viability of Leishmania major promastigotes | resazurin fluorescence viability | inhibition, % at 10 µM | 9% of 200,000 active | AID 1063; in the data active means inhibition above about 50%;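 further: promastigotes grown with compound for 44 hours at 28 °C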
SKKanGAS inh = blocks kanamycin growth of S. pyogenes SKKanGAS strain; BacTiter-Glo, 6 h; 1.3% of 300,000 active; AID 1662; inhibition, % at 7.5 µM;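 active means mean replicate score, as percent of positive control median, at least 50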;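 further: strain carries kanamycin resistance gene driven by streptokinase promoter and grows in 40 µg/ml kanamycin; loss of luminescence reflects streptokinase promoter inhibition or plain growth inhibition; 0% = median of DMSO wells and 100% = positive control at its reference dose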
Mdm2-MdmX inh = disrupts the human Mdm2-MdmX interaction | O15151+Q00987 | SaOS-2 split-luciferase Mdm2/MdmX complementation, luminescence | inhibition, % at 8 µM | 3% of 330,000 active | AID 485346;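 active means inhibition of at least 50% at 8 µM in the primary screen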
Target sequence (O15151 whole entry, looked up): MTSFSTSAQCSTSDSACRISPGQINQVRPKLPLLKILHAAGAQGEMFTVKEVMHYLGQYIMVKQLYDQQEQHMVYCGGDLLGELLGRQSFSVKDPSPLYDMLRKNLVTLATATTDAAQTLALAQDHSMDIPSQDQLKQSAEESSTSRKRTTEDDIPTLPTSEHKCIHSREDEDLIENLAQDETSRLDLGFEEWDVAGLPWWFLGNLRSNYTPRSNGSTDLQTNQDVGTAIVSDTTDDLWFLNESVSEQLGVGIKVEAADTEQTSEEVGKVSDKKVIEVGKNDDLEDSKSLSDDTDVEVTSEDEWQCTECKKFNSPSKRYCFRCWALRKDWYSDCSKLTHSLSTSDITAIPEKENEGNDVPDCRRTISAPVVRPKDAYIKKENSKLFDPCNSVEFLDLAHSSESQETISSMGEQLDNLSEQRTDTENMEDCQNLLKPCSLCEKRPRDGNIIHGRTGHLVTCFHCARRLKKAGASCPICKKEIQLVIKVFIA
Target sequence (Q00987 whole entry, looked up): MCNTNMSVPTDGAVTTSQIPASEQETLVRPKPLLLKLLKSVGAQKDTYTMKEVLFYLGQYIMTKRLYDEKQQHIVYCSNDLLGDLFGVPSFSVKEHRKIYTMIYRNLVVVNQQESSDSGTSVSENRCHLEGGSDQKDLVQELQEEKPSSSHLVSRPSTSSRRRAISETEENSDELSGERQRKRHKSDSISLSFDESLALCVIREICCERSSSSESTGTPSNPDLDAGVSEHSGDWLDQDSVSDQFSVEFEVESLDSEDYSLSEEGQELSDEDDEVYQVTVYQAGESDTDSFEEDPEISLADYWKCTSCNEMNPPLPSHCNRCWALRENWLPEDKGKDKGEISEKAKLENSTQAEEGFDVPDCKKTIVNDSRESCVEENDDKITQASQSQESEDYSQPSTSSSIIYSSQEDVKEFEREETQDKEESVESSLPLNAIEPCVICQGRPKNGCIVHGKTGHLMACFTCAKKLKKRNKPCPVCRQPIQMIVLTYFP
Beta cell apopt = blocks beta cell apoptosis; INS-1E cytokine-induced death, ATP luminescence, 48 h; percent of positive-control rescue, neutral wells zero; protection from apoptosis, % (no concentration beside the values); 0.8% of 300,000 active;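 active means Every replicate reaches about 75%, or at least half do and their mean reaches it too, limit read from the data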;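 further: 0% = cytokine-treated negative control wells and 100% = positive control rescue; higher means more ATP so stronger rescue from cytokine killing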
T cruzi repl = blocks replication of Trypanosoma cruzi | 1.4% of 300,000 active | T. cruzi beta-gal in NIH3T3, luminescence, 90 h | inhibition, % (concentration not given with the values) | AID 1885;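 active means mean inhibition across valid replicates above about 55%, limit read from the data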;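 further: signal also drops with host cell toxicity which is not excluded here; 0% = plate median of DMSO wells and 100% = zero luminescence signal; higher percent means less beta-gal luminescence so fewer parasites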
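System: NIH/3T3 fibroblasts plus reporter T. cruzi. Medium: DMEM plus 2% FBS. Probe or stimulus: 5000 reporter trypomastigotes per well. Compound: single 50 nL compound addition per well in DMSO. Incubation: co-culture of at least 90 h after 3 h attachment. Detection: GalScreen β-gal luminescence, detergent lysis, 60 min. Evaluation: parasite load inhibition, %.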
Numbers without * were called inactive; u = inconclusive; x = not tested or not shown.

SMILES	CSC inhib	Lmaj promast	SKKanGAS inh	Mdm2-MdmX inh	Beta cell apopt	T cruzi repl
CCOC(=O)c1ccc(OS(=O)(=O)c2ccccc2)c(OC)c1	-10.8	92.4*	-2.5	-172.0	2.4	-14.2
NC(=O)c1cc[n+](CC(=O)c2ccc(NC(=O)c3ccccc3)cc2)cc1	-12.2	-5.8	-7.5	-14.0	-11.3	-2.4
COC(=O)c1c(C)oc2ccc(N(C(=O)c3ccncc3)S(=O)(=O)c3ccccc3)cc12	1.6	3.1	0.9	35.0	x	-26.0
Cc1cccc(OCC(=O)Nc2ccc(C(=O)Nc3ccccc3C(=O)O)cc2)c1C	-1.8	x	57.7*	13.6	-5.1	8.7
CC(=O)N/C(=C\c1ccccc1)C(=O)OCC(=O)Nc1cc(S(=O)(=O)N(C)C)ccc1C	-11.2	x	15.6	34.4	-2.4	-8.7
Cc1ccc(NC(=S)N(Cc2cccs2)Cc2cc3cc(C)cc(C)c3[nH]c2=O)cc1	18.6	94.9*	4.7	32.7	1.5	-4.0
COc1ccc(-c2cnnn2-c2ccc(NC(=O)c3ccc(S(=O)(=O)N4CCCCC4)cc3)cc2)cc1OC	x	96.1*	12.9	48.7	10.8	-19.2
COc1ccc(NC(=O)c2cc(S(=O)(=O)N3CCCC3)oc2C)cc1	-7.4	x	-1.1	6.7	-6.8	-4.2
COc1ccc2[nH]c3c(c2c1)CCN1C(=O)C(CC(=O)NCc2ccco2)C[C@H](C(=O)N2CCCCC2)[C@@]31CCc1ccccc1 (stereo partly specified)	x	x	x	24.2	x	x
COc1ccc(/C=C/c2c(-c3cccc(C)c3)oc3ccc(N4CCOCC4)cc23)cc1	8.9	x	14.2	-3.5	1.3	20.6
CCOC(=O)N1CCN(CCCc2ccccc2)CC1	-7.2	x	-2.9	-18.4	3.3	2.1
CCCCOc1ccc(C(=O)N2CC(C)OC(C)C2)cc1 (stereo unspecified)	x	-3.3	11.3	3.0	-2.4	-12.8
CCOC(=O)C1=C(C)OC(N)=C(C#N)C1c1cc2cc(C)ccc2nc1N1CCCCC1 (stereo unspecified)	7.4	13.4	2.5	-20.7	-7.5	-4.3
COC(=O)N1CCN(CCc2ccccc2)CC1	-0.3	96.9*	-1.3	12.7	6.1	13.2
CCCCCCC(=O)Nc1nc(C)c(-c2csc(Nc3ccc(Cl)cc3)n2)s1	52.1	52.2*	17.0	-12.3	5.1	15.5
O=C(NCCCN1CCCC1=O)c1ccccc1OCc1ccc(Cl)cc1Cl	-6.7	x	x	9.9	-0.4	x
Cc1ccc(C(=O)CSc2nc(-c3ccccc3)ccc2C#N)cc1	84.4*	8.8	1.6	6.7	-6.1	u
COc1ccc(N2CCN(C(=O)NC(=O)c3ccccc3)CC2)cc1	0.4	x	-3.3	22.1	-7.1	15.9
Cc1oc2cc(O)ccc2c(=O)c1-c1cnn(-c2ccccc2)c1	x	14.2	28.0	25.4	-1.5	5.7
O=[N+]([O-])c1nn(-c2ccc(Cl)cc2)n(O)c1=NCc1ccccc1Cl	2.4	27.4	5.4	-19.0	3.7	-14.4
Cc1c(CC(=O)O)c(=O)oc2cc(OCc3ccc(Cl)cc3)ccc12	-8.8	x	6.6	-17.2	-5.2	-3.4
C=CCOC(=O)C(C#N)c1nc2ccccc2nc1N1CCN(Cc2ccc3c(c2)OCO3)CC1 (stereo unspecified)	38.0	57.8*	12.8	24.5	-3.3	57.2*
CNC(=O)c1cc(S(=O)(=O)N2CC(C)OC(C)C2)ccc1N1CCCCC1 (stereo unspecified)	x	x	-4.3	17.6	x	7.6
COc1ccc(CC(=O)Nc2ccncc2Cl)cc1	8.0	x	1.3	10.0	102.0*	-58.7
COc1cc(Cl)ccc1OCc1cc(C(=O)N(C)Cc2cccc3cnccc23)no1	3.2	x	-6.1	0.1	x	25.3
SMILES	CSC inhib	Lmaj promast	SKKanGAS inh	Mdm2-MdmX inh	Beta cell apopt	T cruzi repl
CCc1cc(C(=O)OC)c(NC(=O)CN2CCN(C(=O)C3CCCO3)CC2)s1 (stereo unspecified)	2.5	x	3.6	10.8	-10.6	11.5
Cc1ccc(-n2c(C)cc(-c3csc(N)n3)c2C)cc1	-1.8	66.7*	11.4	20.6	14.3	2.1
O=C(Nc1ccccc1N1CCN(C(=O)c2ccc(Cl)cc2)CC1)c1ccc(Br)cc1	-3.0	33.4	7.0	18.5	x	64.1*
COc1ccc(N=Cc2c(O)ccc3ccccc23)cc1	10.5	-4.8	-5.9	12.2	-4.1	-0.5
COC(=O)c1cccc(NC(=O)/C=C/c2ccc3c(c2)OCO3)c1	-21.4	27.0	-1.8	-4.0	-5.7	9.5
O=c1oc2ccc(C#CC3(O)CCCCC3)cc2cc1-n1cc(-c2ccccn2)nn1	x	x	x	0.8	-7.1	x
CC(C)[C@H](NS(=O)(=O)c1ccccc1)C(=O)OCn1nnc2ccccc2c1=O	-1.5	-1.5	4.0	-6.5	1.0	-4.3
CN(C)CC(O)COC(c1ccc(Cl)cc1)c1ccc(Cl)cc1 (stereo unspecified)	14.1	99.3*	20.3	34.3	0.8	22.7
O=C(/C=C/c1ccccc1Cl)N(Cc1ccc(Cl)cc1)C1CCS(=O)(=O)C1 (stereo unspecified)	1.3	79.4*	7.7	23.3	1.5	10.4
Cc1n[nH]c(C)c1S(=O)(=O)N(CC(=O)Nc1ccc2c(c1)OCCO2)c1ccc(C(C)C)cc1	-5.3	56.4*	4.6	-5.8	-1.3	-7.3
CCN1C(=O)/C(=C2/C(=O)N3c4c(cc(OC(C)=O)cc42)C(C)=CC3(C)C)SC1=S	54.6	78.5*	31.9	3.5	0.6	10.7
CC1(C)CC(NC(=O)COc2ccc3ccccc3c2)CC(C)(C)N1	-3.2	83.5*	2.1	13.5	2.0	7.0
O=[N+]([O-])c1ccc(Sc2cccc[n+]2[O-])c2nonc12	x	x	101.8*	x	x	42.9
N#Cc1nc(-c2cccc3ccccc23)oc1NCCN1CCCCC1	1.7	100.4*	4.6	2.9	8.9	49.2
Cc1ccc(-n2cc(CNCCc3ncc(C)[nH]3)c(-c3ccc(F)cc3)n2)cc1	9.5	100.4*	17.9	35.0	-2.4	34.6
Cc1cccc(NC(=S)N(CCc2nc3cc(C)c(C)cc3[nH]2)Cc2cccnc2)c1	x	-3.8	-4.1	14.3	x	79.4*
COc1ccc(-n2nnnc2SCC(=O)c2cccc(OC)c2)cc1	43.9	-4.9	-10.4	48.8	2.6	-2.1
CCOC(=O)c1c(C)n(C)c2ccc(O)c(CN(C)C)c12	-11.7	3.7	4.9	30.8	-1.3	-6.8
COc1ccc(N2CC(C(=O)NCc3ccccc3)CC2=O)cc1 (stereo unspecified)	-7.7	-7.2	-2.5	-1.5	-2.6	0.8
O=C(O)c1ccc(NC2=C/C(=N/S(=O)(=O)c3ccccc3)c3ccccc3C2=O)cc1	x	100.0*	x	45.6	x	x
O=S(=O)(NC1CCc2ccccc21)c1ccc(S(=O)(=O)N2CCCC2)cc1 (stereo unspecified)	4.1	71.8*	-0.7	10.8	-5.5	2.7
O=C(Nc1nnc(-c2ccc(Cl)cc2)o1)C1=COCCO1	3.3	54.3*	-1.7	-6.6	x	-18.3
CCC/C=C(\CCC)C(NC(=O)CCc1ccccc1)c1ccc(C(F)(F)F)cc1 (stereo unspecified)	15.8	x	3.6	0.9	0.4	9.0
CNC(=O)COC(=O)c1cc(NC(=O)c2ccco2)c(OC)c(OC)c1	x	-0.3	-4.6	3.9	-0.6	-2.5
CCN1CCN(C(=O)c2cc3c(-c4ccc(Cl)cc4)nn(C)c3s2)CC1	10.5	51.7*	-0.8	31.3	x	27.8

Screening data as filed in PubChem.
